# Screens: PubChem, Broad Institute
# Compounds with a hit are over-represented: about 2.9% of the library has one in this group of screens.
# S100A4 MyoIIA – inhibitors of human S100A4 binding to myosin IIA peptide | S100A4/TAMRA-MyoIIA peptide fluorescence polarization | AID 652163 | inhibition, % at 10.7 µM | P26447 | actives 0.14% (n = 360,000);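 active = mean inhibition of at least 70% across replicates, with every replicate also reaching that level; inconclusive = mean inhibition reaches 70% but some replicates fall short; inactive = mean inhibition below 70%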
#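 Test system: S100A4 monomer protein. Medium: HEPES buffer with Ca2+, pH 7.2. Reagent: fluorescent myosin IIA peptide, 5 nM. Compound dosing: single-point compound testing. Timing: 5 min between mix addition and reading. Benchmarks: DMSO neutral and TFP positive wells.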
# CAL PDZ FP-1 – blocks peptide binding to human CAL PDZ domain; Q9HD26; purified CAL PDZ, TMR-peptide fluorescence polarization, 1 h; inhibition, % at 20 µM; actives 0.02% (n = 330,000);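 active = highest replicate inhibition of at least 40%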;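 note: plate controls were DMSO neutral control wells for no effect and unlabeled competitor peptide control wells for full effect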
#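 Material – purified CerCALP PDZ construct · Detection – FP readout, S and P plane fluorescence · Measure – percent inhibition from loss of millipolarization · Controls – unlabelled peptide for full inhibition, DMSO wells as neutral · Probe or stimulus – TMR-labelled reporter peptide T*-PRC34 bound in PDZ groove · Times – 1 h at RT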
# CAL PDZ FP-2 – inhibitors of human CAL PDZ peptide binding; Q9HD26; purified CAL PDZ, TMR-peptide fluorescence polarization, 1 h; inhibition, % at 24.9 µM; actives 0.92% (n = 300,000); AID 602252;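 active = mean inhibition of at least 30% with at least half of replicates also reaching 30%; inconclusive = no clear call, values can overlap the other calls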;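 note: 0% = DMSO neutral control and 100% = excess unlabeled competitor peptide PRC23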
# SIRT5 inh – blocks human SIRT5 desuccinylation of peptide | Q9NXA8 | Purified SirT5, succinyl-peptide AMC, trypsin-coupled fluorescence | inhibition, % at 15 µM | actives 1.1% (n = 330,000); in the data active = inhibition above about 15%; inconclusive = no clear call, values can overlap the other calls
# ERAP1 inh – inhibitors of human ERAP1 aminopeptidase; recombinant ERAP1, Leu-AMC fluorescence, 60 min; inhibition, % at 10.7 µM; actives 0.15% (n = 340,000);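 active = mean replicate inhibition of at least 30%, or all replicates individually reaching that 30% level; inactive = mean below 30% and not every replicate reaching it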;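 note: 0% = neutral control wells and 100% = L-leucinethiol positive control wells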
# Target sequence (Q9NZ08 whole entry, looked up): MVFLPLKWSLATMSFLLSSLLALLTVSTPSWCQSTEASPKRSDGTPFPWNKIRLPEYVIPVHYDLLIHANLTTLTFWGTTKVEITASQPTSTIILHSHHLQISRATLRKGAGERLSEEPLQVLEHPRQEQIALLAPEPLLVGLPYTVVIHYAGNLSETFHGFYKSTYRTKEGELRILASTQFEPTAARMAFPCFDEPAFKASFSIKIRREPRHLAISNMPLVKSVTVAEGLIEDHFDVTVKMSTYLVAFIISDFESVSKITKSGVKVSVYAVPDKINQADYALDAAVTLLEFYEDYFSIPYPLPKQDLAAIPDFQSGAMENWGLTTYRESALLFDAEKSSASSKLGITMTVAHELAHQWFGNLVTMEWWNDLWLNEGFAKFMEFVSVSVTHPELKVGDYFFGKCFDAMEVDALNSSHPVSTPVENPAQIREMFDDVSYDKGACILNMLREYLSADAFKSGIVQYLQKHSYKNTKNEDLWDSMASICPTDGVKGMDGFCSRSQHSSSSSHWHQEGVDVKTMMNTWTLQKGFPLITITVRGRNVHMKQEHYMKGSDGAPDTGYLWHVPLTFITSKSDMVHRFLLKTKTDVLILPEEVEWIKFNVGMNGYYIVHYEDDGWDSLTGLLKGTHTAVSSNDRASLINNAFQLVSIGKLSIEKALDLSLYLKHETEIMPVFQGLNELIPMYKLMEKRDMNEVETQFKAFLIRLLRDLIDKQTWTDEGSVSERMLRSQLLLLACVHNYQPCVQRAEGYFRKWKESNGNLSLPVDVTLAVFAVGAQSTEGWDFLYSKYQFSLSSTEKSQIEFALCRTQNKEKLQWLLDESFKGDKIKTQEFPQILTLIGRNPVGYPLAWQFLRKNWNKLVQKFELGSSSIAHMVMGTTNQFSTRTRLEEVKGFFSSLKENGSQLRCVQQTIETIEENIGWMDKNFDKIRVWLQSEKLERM
# DENV2 CPE rescue – protects cells from dengue virus 2 cytopathic effect. DENV2-infected cells, cytopathic effect rescue, plate reader. CPE inhibition, % at 9.99 µM. actives 1.7% (n = 350,000). AID 651640; in the data active = CPE inhibition above about 20%, passing the limit was not always enough; inconclusive = no clear call, values can overlap the other calls; tested in BHK-21 cells;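 note: 0% = median of neutral control wells and 100% = median of positive control wells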
# Numbers without * were called inactive; u = inconclusive; x = no result given; ! = repeats disagree.
SMILES,S100A4 MyoIIA,CAL PDZ FP-1,CAL PDZ FP-2,SIRT5 inh,ERAP1 inh,DENV2 CPE rescue
COC(=O)[C@@H]1[C@@H](CO)[C@@H]2Cn3c(cccc3=O)[C@H]1N2Cc1nccs1,0,x,x,-1,-1,0
C[N+]1(C)[C@@H]2CC[C@H]1CC(OC(=O)[C@@H](CO)c1ccccc1)C2 (some centres not stated),-2,0,3,1,28,0
COC(=O)[C@H]1[C@H](CO)[C@H]2Cn3c(ccc(-c4ccccc4)c3=O)[C@@H]1N2CC1CC1,12,x,x,-1,-2,2
O=C1CC(=O)N(Cc2ccccc2)C(=S)N1,-5,-2,-4,7,2,23*
CCN1C[C@]2(COC)CC[C@H](O)[C@]34C1[C@](O)([C@@H](OC)[C@H]23)[C@@]1(O)C[C@H](OC)[C@H]2C[C@@H]4[C@@H]1[C@H]2OC,7,-1,3,-8,-2,-8
O=C(CN1CCCC1)Nc1ccc(Cl)cc1C(=O)c1ccccc1,-9,-1,x,15*,1,8
COC(=O)[C@H]1N[C@H]2c3ccc(C4=CCCC4)c(=O)n3C[C@H]2[C@@H]1CO,-16,x,x,-6,1,128*
O=c1[nH]c2ccccc2n1C1CCN(C(c2cccc3ccccc23)c2nnnn2-c2ccc3c(c2)OCCO3)CC1 (configuration not stated),-3,x,x,-2,1,25*
O=C(Cc1ccccn1)N1CCCCN2[C@H](CO)[C@H](c3ccc(C#Cc4ccccc4)cc3)[C@H]2C1,-1,x,x,2,0,3
COC(=O)C1=C(c2ccccc2)C[C@@H]2CC[C@H]1N2C(=O)N1CCOCC1,-2,1,1,x,x,38*
CCN(CC)C(=O)c1ccc(NC(=O)c2cccc(C(F)(F)F)c2)cc1,7,-1,x,3,3,4
CN(C)c1cccc(CN2CCN(c3ccccc3)CC2)c1,8,x,x,15*,14,4
O=C(Cc1cccnc1)N1CCCCN2[C@H](C1)[C@@H](c1ccc(C#CC3(O)CCCC3)cc1)[C@@H]2CO,-1,x,x,-1,2,12
c1ccc(Nc2ccc(Nc3ccccc3)cc2)cc1,5,0,-1,x,-6,41*
Cc1ccc(-n2c(O)c(C=NC3CCCC3)c(=O)[nH]c2=O)c(C)c1,x,0,49*,x,x,x
C1CCC2S[C@H]3CCCCC3NC2C1 (some centres not stated),2,-1,58*,1,x,17
OC[C@@H]1[C@@H]2c3ccccc3NC[C@@H]2N1Cc1cccnc1,-4,x,x,3,0,-6
C[C@H]1CN([C@@H](C)CO)C(=O)CCCn2cc(nn2)CO[C@@H]1CN(C)C(=O)Oc1ccc2ccccc2c1,1,x,x,-2,0,0
O=C1NC(=O)N(Cc2ccco2)C(=O)/C1=C/C=C/c1ccco1,-3,1,5,15*,2,-3
N#CC1=C(N)Oc2c(c(=O)sc3ccccc23)C1c1ccncc1 (configuration not stated),7,-2,-1,16*,0,3
O=C(CCN1CCCCC1)Nc1ccc(Cl)cc1C(=O)c1ccccc1,3,-1,-3,-1,2,-8
O=C(O)[C@@H]1[C@@H](CO)[C@@H]2Cn3c(ccc(-c4ccccc4)c3=O)[C@H]1N2C(=O)C1CCCCC1,3,x,x,-39,1,0
COc1ccc(CCn2c(O)c(C=Nc3ccc(F)cc3)c(=O)[nH]c2=O)cc1OC,3,x,x,16*,-2,1
Cc1cc(=O)oc2cc(OCC(=O)N3CCC(C(=O)O)(c4ccccc4)CC3)ccc12,-6,-1,-6,-7,-1,75*
CN1CC(C(=O)c2cccc(C(F)(F)F)c2)C(c2ccc(Cl)cc2)C1 (configuration not stated),-3,1,59*,-5,1,-3
O=C1CNC[C@H]2[C@H](c3ccc(Br)cc3)[C@@H](CO)N12,1,x,x,-1,-3,6
CC(=NCc1cccnc1)c1c(O)n(-c2ccccc2C)c(=O)[nH]c1=O,-2,-2,x,27*,1,-3
